Consider 25 compounds from ChEMBL document CHEMBL4610001 (J Med Chem, 2020).

Series [1] addresses Lysophosphatidic acid receptor 1 (Rattus norvegicus) (UniProt P61794). Nature of the series: Agonist activity at LPA1 receptors in Wistar rat DRG neurons assessed as increase in calcium influx at 500 nM measured after 10 secs in presence of capsaicin by Fluo-4 NW dye based inverted microscopic method. Format: functional.
In series [2] the target is T1, Lysophosphatidic acid receptor 1 (Homo sapiens, UniProt Q92633). Nature of the series: Agonist activity at LPA1 receptor (unknown origin) stably expressed in rat RH7777 cells assessed as increase in intracellular calcium level at 10 uM by Fluo-4 NW dye based fluorescence assay. Type of series: functional, cell-based. The method, boiled down: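 LPA1-stably transfected RH7777 hepatoma cells on poly-D-lysine, 50000 cells/well, cultured overnight. Loaded with Fluo-4 NW plus […] for 30 min at 37°C, then 30 min at rt. Compound added at 120 s of a 240 s read (ex 494/em 525 nm). Response taken as maximum minus baseline, relative to the 10 μM LPA control; ionomycin 10 μM also included. Run in triplicate.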
T1 sequence (Q92633 whole entry): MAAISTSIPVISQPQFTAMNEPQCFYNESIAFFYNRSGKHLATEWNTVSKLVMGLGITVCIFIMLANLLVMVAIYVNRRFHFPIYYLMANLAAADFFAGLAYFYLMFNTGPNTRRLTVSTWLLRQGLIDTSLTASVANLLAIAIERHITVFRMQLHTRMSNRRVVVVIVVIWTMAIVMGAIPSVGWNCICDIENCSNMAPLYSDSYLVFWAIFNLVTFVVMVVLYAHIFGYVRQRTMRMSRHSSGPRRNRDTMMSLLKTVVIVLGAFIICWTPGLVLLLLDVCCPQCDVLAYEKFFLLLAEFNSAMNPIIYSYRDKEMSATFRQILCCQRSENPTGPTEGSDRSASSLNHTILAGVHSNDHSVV

The target in series [3] is Lysophosphatidic acid receptor 1 (Rattus norvegicus) (UniProt P61794). Nature of the series: Induction of LPA1 receptor desensitization in Wistar rat DRG neurons assessed as reduction in calcium influx at 10 uM treated twice after 10 secs in presence of capsaicin by Fluo-4 NW dye based inverted microscopic method. Type of series: functional. In outline: (§1)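 DRG neurons from 3–5-day-old Wistar rats were collagenase-digested and cultured 48 h with NGF. Cells loaded with 5 μM Fluo-4AM and 0.02% pluronic in HEPES-buffered HBSS pH 7.4 for 1 h at 37°C, then perfused at rt. Compound given at 10 μM final (from 10 mM DMSO stock) as 10 s pulses. Capsaicin and 40 mM KCl (10 s, viability) also applied. Signal is peak minus baseline fluorescence; a response is >20% over baseline.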
Lysophosphatidic acid receptor 1 (Rattus norvegicus), sequence (P61794 whole entry, the tested form may be a part): as the sequence (Q92633 whole entry) above, with I4A, I8S, P22Q, H40Y, I61V, E193D, N194H, I269V, S331N, T335N counted along it

For series [4] the target is unchanged. Briefly: Agonist activity at LPA1 receptors in Wistar rat DRG neurons assessed as increase in calcium influx at 10 uM measured after 10 secs in presence of capsaicin by Fluo-4 NW dye based inverted microscopic method. Format: functional. In outline: as §1
Series [5] has the same target. Briefly: Agonist activity at LPA1 receptors in Wistar rat DRG neurons assessed as increase in neuronal activity at 10 uM incubated for 15 secs in presence of capsazepine by Microelectrode Array. In outline: (§2)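 Neonatal Wistar rat DRG neurons, cultured 48 h on poly-L-lysine/laminin-coated 60-electrode MEA chips. Compound perfused at 10 μM final for 15 s at 2 mL/min. Extracellular activity recorded at 25 kHz; output is mean spike frequency.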

Series [6] has as its target T1, Lysophosphatidic acid receptor 1. Nature of the series: Binding affinity to LPA1 receptor (unknown origin) by cell-based backscattering interferometry.
For series [7] the target is unchanged. Briefly: Agonist activity at LPA1 receptor (unknown origin) stably expressed in rat RH7777 cells assessed as increase in intracellular calcium level by Fluo-4 NW dye based fluorescence assay. Type of series: functional, cell-based. In general terms: Calcium assays in cells follow changes in intracellular calcium, usually with a dye or a luminescent sensor.

Series [8] deals with Lysophosphatidic acid receptor 1 (Rattus norvegicus) (UniProt P61794). Briefly: Induction of LPA1 receptor desensitization in Wistar rat DRG neurons assessed as reduction in neuronal activity at 10 uM treated for 15 secs twice with 4 mins interval in presence of capsazepine by microelectrode Array. In outline:
as §2

Series [9] has the same target. Briefly: Agonist activity at LPA1 receptors in Wistar rat DRG neurons assessed as increase in neuronal activity at 10 uM incubated for 15 secs in presence of capsaicin by Microelectrode Array. The method, boiled down:
as §2

The target is the same in series [10]. Briefly: Induction of LPA1 receptor desensitization in Wistar rat DRG neurons assessed as reduction in neuronal activity at 10 uM treated for 15 secs twice with 4 mins interval in presence of capsaicin by microelectrode Array. The method, boiled down:
as §2

Series [11] has as its target T1, Lysophosphatidic acid receptor 1. Nature of the series: Agonist activity at recombinant human full-length LPA1 receptor expressed in dhfr- deficient CHO cells assessed as increase in intracellular calcium flux measured for 1 min by fluo-3AM dye based FLIPR assay. Type of series: functional, cell-based.
Series [12] is described as follows: Stability of the compound in culture medium assessed as parent compound remaining incubated for up to 8 hrs by HPLC-MS. The following applies: read-out: Stability. Type of series: physicochemical. The method, boiled down:
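Compound from a 50 mM DMSO stock was added to culture medium pre-warmed to 37°C and incubated at 37°C. Aliquots were quenched in cold acetonitrile, iced 10 min and centrifuged. Supernatants were analysed by HPLC-MS in SIM mode, with peak area normalised to an internal standard.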

Series [13] is described as follows: Stability of the compound in PBS at pH 7.4 assessed as parent compound remaining incubated up to 8 hrs by HPLC-MS. Type of series: physicochemical. The following applies: read-out: Stability. In outline:
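Compound from a 25 mM DMSO stock was diluted into PBS pH 7.4 and kept at rt. Parent compound remaining at each time point was measured by HPLC-MS in SIM mode, with peak area normalised to an internal standard.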

SMILES strings stand for the structures. The source made the active and inactive calls. The rule behind the calls is not given here. Where only a bound is given, the exact number is not on record here.

With `COc1cc(CNC(=O)CCCC/C=C/C(C)C)ccc1O`, the result in [1] was Active.

As for `CCCCCCCC/C=C\CCCCCCCC(=O)OCCCC(C(=O)O)C(=O)O`, the result in [2] was inactive.

In the case of `O=C(CCCCCCCCc1ccccc1)O[C@H](CBr)COP(=O)(O)O`, the outcome in series [2] was inactive.

In the case of `O=C(CCCCCCc1ccc(-c2ccccc2)cc1)OC[C@@H](O)COP(=O)(O)O`, the result in series [2] was inactive.

As usually defined, the Kd is the free concentration of one partner at which half of the binding sites on the other are occupied at equilibrium, for simple one-to-one binding. By EC50 is commonly meant the midpoint of the concentration-response curve. With `CCCCCCCC/C=C\CCCCCCCC(=O)OC[C@@H](O)COP(=O)(O)O` [LYSOPHOSPHATIDIC ACID], the outcome in [3], in series [4], in series [5], in series [8], in series [9] and in series [10] was Active. This compound also yielded a Kd in series [6] of 0.0056 µM. The EC50 in [7] came to 0.83 µM.

Regarding `CCCCCCCCCC/C=C\CCCCCCCC(=O)OC[C@@H](O)COP(=O)(O)O`, the outcome in [2] was inactive.

With `CCCCCC/C=C\CCCCCCCC(=O)OC[C@@H]1C[C@](F)(C(=O)O)C(=O)O1`, in [2], the result was inactive.

In the case of `CCCCCC/C=C\CCCCCCCC(=O)O[C@H](CBr)COP(=O)(O)O`, the outcome in series [2] was inactive.

For the compound `O=C(CCCCCCCCCCCCc1ccc(-c2ccccc2)cc1)OC[C@@H](O)COP(=O)(O)O`, in [7], the EC50 amounted to 19 µM.

`CCCCCCCC/C=C\CCCCCCCC(=O)OC[C@@H]1CC(C(=O)O)C(=O)O1` (stereo partly drawn): the result in series [2] was inactive.

Turning to `O=C(CCCCCCCCCCc1ccccc1)O[C@H](CBr)COP(=O)(O)O`, the outcome in series [2] was inactive.

Consider `CCCCCCCC/C=C\CCCCCCCC(=O)O[C@H](CBr)COP(=O)(O)O`, for which the EC50 in [7] was determined as 3.2 µM.

On to `CO[C@H](COC(=O)CCCCCCCCCc1ccccc1)CC(F)(C(=O)O)C(=O)O`, for which the outcome in series [2] was inactive.

On to `O=C(CCCCCCCCCCCCCCc1ccccc1)OC[C@@H](O)COP(=O)(O)O`, for which, in series [2], the result was inactive.

On to `CCCCCCCC/C=C\CCCCCCCC(=O)OC[C@@H](O)Cc1nnn[nH]1`, for which the outcome in [2] was inactive.

Take `O=C(CCCCCCc1ccccc1)OC[C@@H](O)COP(=O)(O)O`: in series [2], the result was inactive.

With `CC1CCC2(C)c3[nH]c4ccccc4c3CCN2C1` (stereo not drawn), the EC50 in [11] turned out to be 3.6 µM.

Regarding `CCCCCCCC/C=C\CCCCCCCC(=O)OC[C@@H](O)COc1ccc(B(O)O)cc1`, the result in series [2] was inactive.

In the case of `O=C(CCCCCCCc1ccccc1)OC[C@@H](O)COP(=O)(O)O`, the result in series [2] was inactive.

With `CCCCCC/C=C\CCCCCCCC(=O)OC[C@@H]1C[C@@](F)(C(=O)O)C(=O)O1`, the result in series [2] was inactive.

`O=C(CCCCCCCCCc1ccccc1)OC[C@@H]1CC(F)(C(=O)O)C(=O)O1` (stereo partly drawn): the outcome in series [2] was inactive.

`O=C(CCCCCCCCCc1ccccc1)O[C@H](CBr)COP(=O)(O)O`: the remaining at 8 h in series [12] and in [13] was above 85% in each case.

Turning to `CCCCCCCC/C=C\CCCCCCCC(=O)NC[C@H](CC(F)(C(=O)O)C(=O)O)OC`, the outcome in series [2] was inactive.

Turning to `CCCCCCCC/C=C\CCCCCCCC(=O)OCCCC(F)(C(=O)O)C(=O)O`, the outcome in [2] was inactive.

As to `CCCCCCCC/C=C\CCCCCCCC(=O)OC[C@@H](O)COCC(=O)O`, in series [2], the result was inactive.
